ChEMBL document CHEMBL1949664, “Epiminocyclohepta[b]indole analogs as 5-HT6 antagonists” (Bioorg Med Chem Lett, 2012)
pKi: −log10 of the molar value.

What was measured:
[1] = molecular target: T1, 5-hydroxytryptamine receptor 6 (Homo sapiens, UniProt P50406); assay: Displacement of [3H]LSD from human 5-HT6 serotonin receptor by scintillation proximity assay
[2] = system: Liver microsomes; assay: (§1) Stability in rat liver microsomes assessed as compound remaining after 1 hr; assay type: ADME, Microsome; details: microsomes, 1 h
How it was run: (§2)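 Rat liver microsomes; percent parent compound remaining after 1 h incubation.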

[3] = system: Liver microsomes; assay: (§3) Stability in human liver microsomes assessed as compound remaining after 1 hr; assay type: ADME, Microsome; details: microsomes, 1 h
How it was run: (§4)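 Human liver microsomes; percent parent compound remaining after 1 h incubation.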

[4] = system: Caco-2; assay: (§5) Permeability from apical to basolateral side of human Caco2 cells; assay type: ADME, cell-based
How it was run: (§6)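 Caco-2 monolayers; apical-to-basolateral flux reported as ×10^-6 cm/s.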

[5] = molecular target: T1, 5-hydroxytryptamine receptor 6; assay: Agonist activity at human 5-HT6 serotonin receptor expressed in CHO-1 cells assessed as cAMP production relative to 5-hydroxytryptamine; assay type: functional, cell-based; set-up: concentration or dose not given beside the values
[6] = system: Caco-2; assay: (§7) Efflux ratio of permeability from basolateral to apical side over apical to basolateral side in human Caco2 cells; assay type: ADME, cell-based
[7] = Cmax (0 to 6 hrs) in Sprague-Dawley rat at 30 mg/kg, po; assay type: ADME, organism-based; set-up: dose 30 mg/kg, route oral; details: in vivo
[8] = Tmax (0 to 6 hrs) in Sprague-Dawley rat at 30 mg/kg, po; assay type: ADME, organism-based; set-up: dose 30 mg/kg, route oral; details: in vivo
[9] = Cmax in Sprague-Dawley rat at 10 mg/kg, po; assay type: ADME, organism-based; set-up: dose 10 mg/kg, route oral; details: in vivo
[10] = Tmax in Sprague-Dawley rat at 10 mg/kg, po; assay type: ADME, organism-based; set-up: dose 10 mg/kg, route oral; details: in vivo
[11] = Half life in Sprague-Dawley rat at 10 mg/kg, po; assay type: ADME, organism-based; set-up: dose 10 mg/kg, route oral; details: in vivo
[12] = AUC (0 to infinity) in Sprague-Dawley rat at 10 mg/kg, po; assay type: ADME, organism-based; set-up: time infinity, dose 10 mg/kg, route oral; details: plasma
[13] = Clearance in Sprague-Dawley rat at 2 mg/kg, iv; assay type: ADME, organism-based; set-up: dose 2 mg/kg, route intravenous; details: in vivo
[14] = Volume of distribution at steady state in Sprague-Dawley rat at 2 mg/kg, iv; assay type: ADME, organism-based; set-up: dose 2 mg/kg, route intravenous; details: in vivo, read-out: Vdss
[15] = Oral bioavailability in Sprague-Dawley rat at 10 mg/kg; assay type: ADME, organism-based; details: in vivo
[16] = Oral bioavailability in Sprague-Dawley rat at 2 mg/kg; assay type: ADME, organism-based; details: in vivo
[17] = Ratio of drug level in brain to plasma in Sprague-Dawley rat at 10 mg/kg, po after 6 hrs; assay type: ADME, organism-based; set-up: dose 10 mg/kg, route oral; details: read-out: BPR
[18] = system: Rattus norvegicus; assay: Ex vivo 5-HT6 serotonin receptor occupancy in Sprague-Dawley rat brain at 10 mg/kg after 6 hrs using [125I][…] by autoradiography; assay type: functional
How it was run: (§8)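 Sprague Dawley rats dosed at 10, 30 or 90 mg/kg, brains taken at 6 or 24 h. Caudate putamen sections incubated with [125I]SB258585 alone (total) or plus methiothepin (non-specific); β-imager read-out. Two determinations per animal, 5 animals per dose group; specific binding expressed relative to vehicle controls.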

[19] = system: Rattus norvegicus; assay: Ex vivo 5-HT6 serotonin receptor occupancy in Sprague-Dawley rat brain at 30 mg/kg after 6 hrs using [125I][…] by autoradiography; assay type: functional; how it was run: as §8
[20] = system: Rattus norvegicus; assay: Ex vivo 5-HT6 serotonin receptor occupancy in Sprague-Dawley rat brain at 90 mg/kg after 6 hrs using [125I][…] by autoradiography; assay type: functional; how it was run: as §8
[21] = system: Rattus norvegicus; assay: Ex vivo 5-HT6 serotonin receptor occupancy in Sprague-Dawley rat brain at 10 mg/kg after 24 hrs using [125I][…] by autoradiography; assay type: functional; how it was run: as §8
[22] = system: Rattus norvegicus; assay: Ex vivo 5-HT6 serotonin receptor occupancy in Sprague-Dawley rat brain at 30 mg/kg after 24 hrs using [125I][…] by autoradiography; assay type: functional; how it was run: as §8
[23] = system: Rattus norvegicus; assay: Ex vivo 5-HT6 serotonin receptor occupancy in Sprague-Dawley rat brain at 90 mg/kg after 24 hrs using [125I][…] by autoradiography; assay type: functional; how it was run: as §8
[24] = species on record: Rattus norvegicus; assay: Ex vivo 5-HT6 serotonin receptor occupancy in Sprague-Dawley rat brain after 6 hrs using [125I][…] by autoradiography; assay type: functional, organism-based; how it was run: as §8
[25] = molecular target: T1, 5-hydroxytryptamine receptor 6; assay: Antagonist activity at human 5-HT6 serotonin receptor expressed in CHO-1 cells assessed as inhibition of 5-hydroxytryptamine-induced cAMP production; assay type: functional, cell-based
[26] = as §1; assay type: ADME, Microsome; details: liver microsomes, read-out: Stability; how it was run: as §2
[27] = as §3; assay type: ADME, Microsome; details: liver microsomes, read-out: Stability; how it was run: as §4
[28] = as §5; assay type: ADME, cell-based; details: caco-2, read-out: permeability; how it was run: as §6
[29] = as §7; assay type: ADME, cell-based; details: caco-2

T1 sequence (P50406 whole entry): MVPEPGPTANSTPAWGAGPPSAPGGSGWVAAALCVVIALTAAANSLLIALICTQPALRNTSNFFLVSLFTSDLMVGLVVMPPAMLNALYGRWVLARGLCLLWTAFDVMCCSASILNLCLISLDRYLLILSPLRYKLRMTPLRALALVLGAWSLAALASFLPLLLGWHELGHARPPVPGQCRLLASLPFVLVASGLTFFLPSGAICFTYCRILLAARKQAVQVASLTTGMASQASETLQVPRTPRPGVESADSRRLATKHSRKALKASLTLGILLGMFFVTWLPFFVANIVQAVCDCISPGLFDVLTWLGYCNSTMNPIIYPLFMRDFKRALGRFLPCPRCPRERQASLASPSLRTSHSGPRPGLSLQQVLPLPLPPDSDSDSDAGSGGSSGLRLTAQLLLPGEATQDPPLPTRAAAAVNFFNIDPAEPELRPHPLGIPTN

For `Cn1ccc(S(=O)(=O)c2ccc3c(c2)c2c(n3C)CC3CCC2N3)n1` (stereo unspecified), the pKi [1] was 6.00.
In the case of `Cn1c2c(c3cccc(S(=O)(=O)c4ccccc4)c31)C1CCC(C2)N1` (racemic), the pKi [1] was 6.09.
Work on `Cn1c2c(c3ccc(S(=O)(=O)c4ccccc4)cc31)C1CCC(C2)N1` (racemic) yielded a pKi [1] of 6.88.
Work on `CCN1C2CCC1c1c(n(C)c3ccc(S(=O)(=O)c4ccccc4)cc13)C2` (racemic) yielded a pKi [1] of 7.04.
For `O=S(=O)(c1ccccc1)c1ccc2[nH]c3c(c2c1)C1CCC(C3)N1` (racemic), the pKi [1] was 7.27.
For `Cn1c2c(c3cc(S(=O)(=O)c4cccc(F)c4)ccc31)C1CCC(C2)N1` (racemic), the pKi [1] was 8.39.
In the case of `Cn1c2c(c3cc(S(=O)(=O)c4ccncc4)ccc31)C1CCC(C2)N1` (racemic), the pKi [1] was < 5.00.
With `Cn1c2c(c3cc(S(=O)(=O)n4cccc4)ccc31)C1CCC(C2)N1` (racemic) the pKi [1] was 7.49.
`Cn1c2c(c3cc(S(=O)(=O)c4csc5ccccc45)ccc31)C1CCC(C2)N1` (single isomer, unassigned) [listing 1 of 2 here] showed a Stability [2] of 80%, a Stability [3] of 78% and a permeability [4] of 15.7 ×10⁻⁶ cm/s.
With `Cn1c2c(c3cc(S(=O)(=O)c4csc5ccccc45)ccc31)C1CCC(C2)N1` (single isomer, unassigned) [listing 2 of 2 here] the Activity [5] was < 15%.
For `Cn1c2c(c3cc(S(=O)(=O)c4cccc(Cl)c4)ccc31)C1CCC(C2)N1` (single isomer, unassigned; (+)) [listing 1 of 2 here], the Stability [2] was 72%, the Stability [3] was 93% and the permeability [4] was 8.55 ×10⁻⁶ cm/s. For the same compound, the Ratio [6] was 4.4.
In the case of `Cn1c2c(c3cc(S(=O)(=O)c4cccc(C(F)(F)F)c4)ccc31)C1CCC(C2)N1` (single isomer, unassigned; (+)) [listing 1 of 2 here], the Stability [2] was 79%, the Stability [3] was 100% and the permeability [4] was 24.8 ×10⁻⁶ cm/s. It also gave a Cmax [7] of 732 ng/mL, a Tmax [8] of 6 h and a Cmax [9] of 916 ng/mL. The Tmax [10] was 4 h, the half-life [11] was 10 h and the AUC(0-inf) [12] was 26700 ng·h/mL. The clearance [13] was 5.7 mL/min/kg, the Vd [14] was 4.7 L/kg and the bioavailability [15] was 91%. The bioavailability [16] was 91%, the Kp at 6 h [17] was 1.3 and the Activity [18] was 60%. It also gave an Activity [19] of 76%, an Activity [20] of 78% and an Activity [21] of 48%. It also gave an Activity [22] of 74% and an Activity [23] of 84%.
Compound `Cn1c2c(c3cc(S(=O)(=O)n4ccc5ccccc54)ccc31)C1CCC(C2)N1` (single isomer, unassigned; (+)) [listing 1 of 2 here] has a Stability [2] of 86%, a Stability [3] of 96% and a permeability [4] of 12 ×10⁻⁶ cm/s. For the same compound, the Cmax [7] was 41 ng/mL and the Tmax [8] was 6 h.
For `Cn1c2c(c3cc(S(=O)(=O)c4c[nH]c5ccccc45)ccc31)C1CCC(C2)N1` (single isomer, unassigned; (+)) [listing 1 of 2 here], the Stability [2] was 57%, the Stability [3] was 86% and the permeability [4] was 1.05 ×10⁻⁶ cm/s.
`Cn1c2c(c3cc(S(=O)(=O)c4ccc5[nH]ccc5c4)ccc31)C1CCC(C2)N1` (single isomer, unassigned; (+)) [listing 1 of 2 here] gave a Stability [2] of 91% and a Stability [3] of 99%.
With `Cn1c2c(c3cc(S(=O)(=O)c4c[nH]c5ccccc45)ccc31)C1CCC(C2)N1` (single isomer, unassigned; (+)) [listing 2 of 2 here] the Activity [5] was < 15%.
For `Cn1c2c(c3cc(S(=O)(=O)c4ccc5[nH]ccc5c4)ccc31)C1CCC(C2)N1` (single isomer, unassigned; (+)) [listing 2 of 2 here], the Activity [5] was < 15%.
With `Cn1c2c(c3cc(S(=O)(=O)c4cccc(C(F)(F)F)c4)ccc31)C1CCC(C2)N1` (single isomer, unassigned; (+)) [listing 2 of 2 here] the Activity [5] was < 15% and the Activity [24] was “Dose-dependent effect”.
For `Cn1c2c(c3cc(S(=O)(=O)c4cccc(Cl)c4)ccc31)C1CCC(C2)N1` (single isomer, unassigned; (+)) [listing 2 of 2 here], the Kb [25] was 4 nM and the Activity [5] was < 15%.
In the case of `Cn1c2c(c3cc(S(=O)(=O)c4ccccc4)ccc31)C1CCC(C2)N1` (single isomer, unassigned; (+)), the Activity [5] was < 15%.
With `Cn1c2c(c3cc(S(=O)(=O)n4ccc5ccccc54)ccc31)C1CCC(C2)N1` (single isomer, unassigned; (+)) [listing 2 of 2 here] the Activity [5] was < 15%.
`Cn1c2c(c3cc(S(=O)(=O)c4cccc(Cl)c4)ccc31)C1CCC(C2)N1` (single isomer, unassigned; (-)) [listing 1 of 2 here] showed a remaining at 1 h [26] of 63%, a remaining at 1 h [27] of 76% and a Papp A→B [28] of 7.49 ×10⁻⁶ cm/s. It also gave an efflux ratio [29] of 6.
For `Cn1c2c(c3cc(S(=O)(=O)c4cccc(C(F)(F)F)c4)ccc31)C1CCC(C2)N1` (single isomer, unassigned; (-)) [listing 1 of 2 here], the remaining at 1 h [26] was 65%, the Stability [3] was 78% and the Papp A→B [28] was 16.5 ×10⁻⁶ cm/s.
Work on `Cn1c2c(c3cc(S(=O)(=O)n4ccc5ccccc54)ccc31)C1CCC(C2)N1` (single isomer, unassigned; (-)) [listing 1 of 2 here] yielded a remaining at 1 h [26] of 88%, a remaining at 1 h [27] of 82% and a Papp A→B [28] of 15 ×10⁻⁶ cm/s.
`Cn1c2c(c3cc(S(=O)(=O)c4c[nH]c5ccccc45)ccc31)C1CCC(C2)N1` (single isomer, unassigned; (-)) [listing 1 of 2 here] showed a Stability [2] of 34%, a remaining at 1 h [27] of 72% and a permeability [4] of 0.41 ×10⁻⁶ cm/s.
`Cn1c2c(c3cc(S(=O)(=O)c4ccc5[nH]ccc5c4)ccc31)C1CCC(C2)N1` (single isomer, unassigned; (-)) [listing 1 of 2 here] gave a remaining at 1 h [26] of 77%, a remaining at 1 h [27] of 89% and a Papp A→B [28] of 0.55 ×10⁻⁶ cm/s.
With `Cn1c2c(c3cc(S(=O)(=O)c4csc5ccccc45)ccc31)C1CCC(C2)N1` (single isomer, unassigned; (-)) [listing 1 of 2 here] the remaining at 1 h [26] was 67%, the Stability [3] was 52% and the permeability [4] was 0.24 ×10⁻⁶ cm/s.
For `Cn1c2c(c3cc(S(=O)(=O)c4c[nH]c5ccccc45)ccc31)C1CCC(C2)N1` (single isomer, unassigned; (-)) [listing 2 of 2 here], the Activity [5] was < 15%.
With `Cn1c2c(c3cc(S(=O)(=O)c4ccc5[nH]ccc5c4)ccc31)C1CCC(C2)N1` (single isomer, unassigned; (-)) [listing 2 of 2 here] the Activity [5] was < 15%.
For `Cn1c2c(c3cc(S(=O)(=O)c4cccc(C(F)(F)F)c4)ccc31)C1CCC(C2)N1` (single isomer, unassigned; (-)) [listing 2 of 2 here], the Activity [5] was < 15%.
In the case of `Cn1c2c(c3cc(S(=O)(=O)c4cccc(Cl)c4)ccc31)C1CCC(C2)N1` (single isomer, unassigned; (-)) [listing 2 of 2 here], the Kb [25] was 3.5 nM and the Activity [5] was < 15%.
In the case of `Cn1c2c(c3cc(S(=O)(=O)c4ccccc4)ccc31)C1CCC(C2)N1` (single isomer, unassigned; (-)), the Activity [5] was < 15%.
For `Cn1c2c(c3cc(S(=O)(=O)c4csc5ccccc45)ccc31)C1CCC(C2)N1` (single isomer, unassigned; (-)) [listing 2 of 2 here], the Activity [5] was < 15%.
In the case of `Cn1c2c(c3cc(S(=O)(=O)n4ccc5ccccc54)ccc31)C1CCC(C2)N1` (single isomer, unassigned; (-)) [listing 2 of 2 here], the Activity [5] was < 15%.
